From publication PMC5624809 (Journal of the American Chemical Society, 2017)
Like-named read-outs stand apart in the source and are kept apart here. Marks after values point to notes of the source that are not given here. One block for each compound: values may come before it.

Assays:
antithrombin (AT) [1] = molecular target: T1, antithrombin (AT) (Homo sapiens, UniProt P01008); assay: AT-binding affinity analysis using isothermal titration calorimetry; details: for Binding affinity (Kd) to AT / Kd: ITC; for Kd: read-out: Binding affinity (Kd) to AT
FXa [2] = assay: in vitro inhibition of the activity of FXa; format: biochemical; details: for IC50: read-out: Anti-FXa activity (IC50)
antithrombin (AT) [3] = molecular target: T1, antithrombin (AT); details: read-out: Binding affinity (Kd) to AT; affinity coelectrophoresis; cited from earlier work
antithrombin (AT) [4] = molecular target: T1, antithrombin (AT); details: cited from earlier work
FXa [5] = details: cited from earlier work
FXa [6] = assay: anti-FXa effect in a rat model; format: in vivo
Method in brief: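 Anti-Xa activity measured at several time points after dosing, with a saline-treated group as control. Values are mean ± S.D. (n = 4). Each treated group was compared with control by two-tailed Student's t-test, with p < 0.05 flagged.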

T1 sequence (P01008 33-464): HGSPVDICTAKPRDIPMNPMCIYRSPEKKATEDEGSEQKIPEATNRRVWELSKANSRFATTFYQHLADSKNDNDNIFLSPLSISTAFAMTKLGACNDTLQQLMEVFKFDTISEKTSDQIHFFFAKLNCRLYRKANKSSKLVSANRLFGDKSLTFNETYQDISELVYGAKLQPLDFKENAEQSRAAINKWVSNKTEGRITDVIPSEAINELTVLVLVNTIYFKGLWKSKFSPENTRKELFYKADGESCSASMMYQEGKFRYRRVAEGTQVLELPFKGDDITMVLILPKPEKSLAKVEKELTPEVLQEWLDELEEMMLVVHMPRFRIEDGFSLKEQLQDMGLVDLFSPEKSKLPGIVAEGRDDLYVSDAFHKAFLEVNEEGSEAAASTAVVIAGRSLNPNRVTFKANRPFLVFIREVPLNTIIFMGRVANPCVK

Compound: GlcNS-GlcA-GlcNS-IdoA2S-GlcNS3S-IdoA2S-GlcNS-GlcA-pNP [Comp 4]
Binding affinity (Kd) to AT (antithrombin (AT) [1]): No binding ^c | Anti-FXa activity (IC50) (FXa [2]): No inhibition

Compound: O=C(O)[C@H]1O[C@@H](O[C@H]2[C@H](OS(=O)(=O)O)[C@@H](NS(=O)(=O)O)[C@@H](O[C@H]3[C@H](O)[C@@H](OS(=O)(=O)O)[C@H](O[C@H]4[C@H](OS(=O)(=O)O)[C@@H](NS(=O)(=O)O)[C@@H](O[C@H]5[C@H](O)[C@@H](O)[C@H](Oc6ccc([N+](=O)[O-])cc6)O[C@@H]5C(=O)O)O[C@@H]4COS(=O)(=O)O)O[C@H]3C(=O)O)O[C@@H]2COS(=O)(=O)O)[C@H](O)[C@@H](O)[C@@H]1O[C@H]1O[C@H](COS(=O)(=O)O)[C@@H](O)[C@H](O)[C@H]1NS(=O)(=O)O [Comp 3, GlcNS6S-GlcA-GlcNS3S6S-IdoA2S-GlcNS3S6S-GlcA-pNP]
anti-FXa activity (in words) (FXa [2]): strong anti-FXa activity | IC50 (FXa [2]): 11 nM

Compound: GlcNAc6S-GlcA-GlcNS3S6S-IdoA2S-GlcNS6S-IdoA2S-GlcNS6S-GlcA-pNP [Comp 11*]
IC50 (FXa [2]): 9.4 nM | Kd (antithrombin (AT) [3]): 8 ± 3 nM

Compound: GlcNS6S-GlcA-GlcNS3S6S-IdoA2S-GlcNS6S-GlcA-pNP [Comp 8*]
anti-FXa activity (in words) (FXa [2]): displayed anti-FXa activity | IC50 (FXa [2]): 9.1 nM | Kd (antithrombin (AT) [3]): 7 ± 2 nM

Compound: O=C(O)C1OC(OC2C(COS(=O)(=O)O)OC(OC3C(C(=O)O)OC(OC4C(COS(=O)(=O)O)OC(OC5C(C(=O)O)OC(Oc6ccc([N+](=O)[O-])cc6)C(O)C5O)C(NS(=O)(=O)O)C4O)C(OS(=O)(=O)O)C3O)C(NS(=O)(=O)O)C2OS(=O)(=O)O)C(O)C(O)C1OC1OC(COS(=O)(=O)O)C(O)C(O)C1NS(=O)(=O)O (stereo not drawn) [GlcA2S-containing 6-mer, GlcNS6S-GlcA-GlcNS3S6S-GlcA2S-GlcNS6S-GlcA-pNP]
Binding affinity (Kd) to AT (antithrombin (AT) [4]): No binding ^d | anti-FXa activity (in words) (FXa [5]): did not display anti-FXa activity

Compound: CO[C@H]1O[C@H](COS(=O)(=O)O)[C@@H](O[C@@H]2O[C@@H](C(=O)O)[C@@H](O[C@H]3O[C@H](COS(=O)(=O)O)[C@@H](O[C@@H]4O[C@H](C(=O)O)[C@@H](O[C@H]5O[C@H](COS(=O)(=O)O)[C@@H](O)[C@H](O)[C@H]5NS(=O)(=O)O)[C@H](O)[C@H]4O)[C@H](OS(=O)(=O)O)[C@H]3NS(=O)(=O)O)[C@H](O)[C@H]2OS(=O)(=O)O)[C@H](O)[C@H]1NS(=O)(=O)O [Fondaparinux, GlcNS6S-GlcA-GlcNS3S6S-IdoA2S-GlcNS6S-OMe, reference compound]
IC50 (FXa [2]): 12.2 nM | persistence of anti-FXa effect in vivo (FXa [6]; time after administration): persisted after 8 hours

Compound: O=C(O)C1OC(OC2C(COS(=O)(=O)O)OC(OC3C(C(=O)O)OC(OC4C(COS(=O)(=O)O)OC(OC5C(C(=O)O)OC(Oc6ccc([N+](=O)[O-])cc6)C(O)C5O)C(NS(=O)(=O)O)C4O)C(O)C3O)C(NS(=O)(=O)O)C2OS(=O)(=O)O)C(O)C(O)C1OC1OC(COS(=O)(=O)O)C(O)C(O)C1NS(=O)(=O)O (stereo not drawn) [IdoA-containing 6-mer, GlcNS6S-GlcA-GlcNS3S6S-IdoA-GlcNS6S-GlcA-pNP]
Kd (antithrombin (AT) [4]; read-out: Binding affinity (Kd) to AT): 32.6 ± 5.3 nM | anti-FXa activity (in words) (FXa [5]): exhibited anti-FXa activity | IC50 (FXa [5]; read-out: Anti-FXa activity (IC50)): 29.2 nM

More lines, main results first:

AT binding (in words) (antithrombin (AT) [1]): high AT-binding affinity | Kd (antithrombin (AT) [1]): 5.6 ± 2.6 nM | IC50 (FXa [2]): 10.9 nM
Compound: O=C(O)[C@H]1O[C@@H](Oc2ccc([N+](=O)[O-])cc2)[C@H](O)[C@@H](O)[C@@H]1O[C@H]1O[C@H](COS(=O)(=O)O)[C@@H](O[C@@H]2O[C@@H](C(=O)O)[C@@H](O[C@H]3O[C@H](COS(=O)(=O)O)[C@@H](O[C@@H]4O[C@@H](C(=O)O)[C@@H](O[C@H]5O[C@H](COS(=O)(=O)O)[C@@H](O[C@@H]6O[C@H](C(=O)O)[C@@H](O[C@H]7O[C@H](COS(=O)(=O)O)[C@@H](O)[C@H](O)[C@H]7NS(=O)(=O)O)[C@H](O)[C@H]6O)[C@H](OS(=O)(=O)O)[C@H]5NS(=O)(=O)O)[C@H](O)[C@H]4OS(=O)(=O)O)[C@H](OS(=O)(=O)O)[C@H]3NS(=O)(=O)O)[C@H](O)[C@H]2OS(=O)(=O)O)[C@H](O)[C@H]1NS(=O)(=O)O [Comp 6, GlcNS6S-GlcA-GlcNS3S6S-IdoA2S-GlcNS3S6S-IdoA2S-GlcNS6S-GlcA-pNP]
anti-FXa activity (in words) (FXa [2]): displaying anti-FXa activity

AT binding (in words) (antithrombin (AT) [1]): binds to AT tightly | Kd (antithrombin (AT) [1]): 5.1 ± 1.4 nM | IC50 (FXa [2]): 7.7 nM
Compound: GlcNS6S-GlcA-GlcNS6S-IdoA2S-GlcNS3S6S-IdoA2S-GlcNS6S-GlcA-pNP [Comp 5]
anti-FXa activity (in words) (FXa [2]): strong anti-FXa activity | anti-FXa potency in vivo (FXa [6]; within 30 min after the drug was administered): comparable anti-FXa potency to that of fondaparinux and compound 11*

Binding affinity (Kd) to AT (antithrombin (AT) [1]): No binding | Anti-FXa activity (IC50) (FXa [2]): No inhibition
Compound: O=C(O)C1OC(OC2C(COS(=O)(=O)O)OC(OC3C(C(=O)O)OC(OC4C(COS(=O)(=O)O)OC(OC5C(C(=O)O)OC(Oc6ccc([N+](=O)[O-])cc6)C(O)C5O)C(NS(=O)(=O)O)C4OS(=O)(=O)O)C(OS(=O)(=O)O)C3O)C(NS(=O)(=O)O)C2O)C(O)C(O)C1OC1OC(COS(=O)(=O)O)C(O)C(O)C1NS(=O)(=O)O (stereo not drawn) [Comp 2, GlcNS6S-GlcA-GlcNS6S-IdoA2S-GlcNS3S6S-GlcA-pNP]
